Results from ChEMBL document CHEMBL4689842, “EUbOPEN Chemogenomics Library wave 1” (2021).
Values joined by “and” are separate entries in the source; they are usually repeats but may differ in a detail not shown here. Equal entries are not always repeated.

Legend:
Format in all cases: toxicity, cell-based
U2OS [1] = test: Multiplex assay against U2OS; conditions: human, 10 µM, compound concentration 10 uM
How it was run: (§1)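 Four dyes were applied at seeding to live cells: Hoechst33342, BioTracker Green Microtubule Cytoskeleton Dye, MitoTracker Red and Annexin V Alexa Fluor 680. Imaging after compound addition used a CQ1 microscope at 37°C and 5% CO2. CellPathfinder machine-learning gating then sorted cells into Hoechst high-intensity objects or normal cells, normal cells into healthy, pyknosed or fragmented nuclei, and pyknosed cells into mitotic or apoptotic, with tubulin, mitochondrial-mass and membrane-permeability phenotypes given as per cents of healthy-nucleus cells.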

U2OS [2] = test: Incucyte cell viability with U2OS; conditions: human, 10 µM, compound concentration 10 uM; note: filed as whole numbers so only -1 and 0 and 1 occur
Fibroblast [3] = test: Multiplex assay against human fibroblast; conditions: 10 µM, compound concentration 10 uM; how it was run: as §1
HEK-293T [4] = test: Incucyte cell viability with HEK293T; conditions: human, 10 µM, compound concentration 10 uM; note: filed as whole numbers so only -1 and 0 and 1 occur
HEK-293T [5] = test: Multiplex assay against HEK293T; conditions: human, 10 µM, compound concentration 10 uM; how it was run: as §1;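 for Population Tubulin-Different-Phenotype (%): share of the cells with healthy nuclei that show this phenotype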
Fibroblast [6] = test: Incucyte cell viability with human fibroblast; conditions: 10 µM, compound concentration 10 uM; note: filed as whole numbers so only -1 and 0 and 1 occur
[7] = 0 h, replicate number 1, timepoint 0 hours
[8] = 0 h, replicate number 2, timepoint 0 hours
[9] = 6 h, replicate number 1, timepoint 6 hours
[10] = 12 h, replicate number 1, timepoint 12 hours
[11] = 18 h, replicate number 1, timepoint 18 hours
[12] = 24 h, replicate number 1, timepoint 24 hours
[13] = 6 h, replicate number 2, timepoint 6 hours

C[C@@H]1CN(c2cc(-c3nn(C)c4ccc(OC5(C)CC5)cc34)ncn2)C[C@H](C)O1 [MLi-2-NC]
Population Apoptotic (%) (U2OS [1]; 12 h, replicate 1): 80% and 54% | Population Fragmented Nuclei (%) (U2OS [1]; 12 h, replicate 1): 2% | Population Healthy Nuclei (%) (U2OS [1]; 12 h, replicate 1): 93% and 87% | Population Hoechst High Intensity Objects (%) (U2OS [1]; 12 h, replicate 1): 4% and 5% | Population Membrane Permeable-Phenotype (%) (U2OS [1]; 12 h, replicate 1): 19% and 9% | Population Mitochondria Different-Phenotype (%) (U2OS [1]; 12 h, replicate 1): 14% and 30% | Population Mitotic Cells (%) (U2OS [1]; 12 h, replicate 1): 20% and 45% | Population Normal (%) (U2OS [1]; 12 h, replicate 1): 95% and 94% | Population Pyknosed Nuclei (%) (U2OS [1]; 12 h, replicate 1): 3% and 7% | Population Tubulin-Different-Phenotype (%) (U2OS [1]; 12 h, replicate 1): 16% and 29% | Total Cell Count (U2OS [1]; 12 h, replicate 1): 165 and 347 | Population Apoptotic (%) (U2OS [1]; 12 h, replicate 2): 50% and 40% | Population Fragmented Nuclei (%) (U2OS [1]; 12 h, replicate 2): 5% and 7% | Population Healthy Nuclei (%) (U2OS [1]; 12 h, replicate 2): 91% and 88% | Population Hoechst High Intensity Objects (%) (U2OS [1]; 12 h, replicate 2): 9% and 15% | Population Membrane Permeable-Phenotype (%) (U2OS [1]; 12 h, replicate 2): 14% and 7% | Population Mitochondria Different-Phenotype (%) (U2OS [1]; 12 h, replicate 2): 21% and 26% | Population Mitotic Cells (%) (U2OS [1]; 12 h, replicate 2): 50% and 60% | Population Normal (%) (U2OS [1]; 12 h, replicate 2): 90% and 84% | Population Tubulin-Different-Phenotype (%) (U2OS [1]; 12 h, replicate 2): 14% and 41% | Total Cell Count (U2OS [1]; 12 h, replicate 2): 153 and 242 | Population Apoptotic (%) (U2OS [1]; 24 h, replicate 1): 44% and 50% | Population Healthy Nuclei (%) (U2OS [1]; 24 h, replicate 1): 92% | Population Hoechst High Intensity Objects (%) (U2OS [1]; 24 h, replicate 1): 1% | Population Membrane Permeable-Phenotype (%) (U2OS [1]; 24 h, replicate 1): 10% and 3% | Population Mitochondria Different-Phenotype (%) (U2OS [1]; 24 h, replicate 1): 16% and 21% | Population Mitotic Cells (%) (U2OS [1]; 24 h, replicate 1): 55% and 50% | Population Normal (%) (U2OS [1]; 24 h, replicate 1): 98% | Population Tubulin-Different-Phenotype (%) (U2OS [1]; 24 h, replicate 1): 16% and 32% | Total Cell Count (U2OS [1]; 24 h, replicate 1): 226 and 387 | Population Fragmented Nuclei (%) (U2OS [1]; 24 h, replicate 2): 4% and 3% | Population Healthy Nuclei (%) (U2OS [1]; 24 h, replicate 2): 90% and 93% | Population Hoechst High Intensity Objects (%) (U2OS [1]; 24 h, replicate 2): 11% and 4% | Population Membrane Permeable-Phenotype (%) (U2OS [1]; 24 h, replicate 2): 12% and 8% | Population Mitochondria Different-Phenotype (%) (U2OS [1]; 24 h, replicate 2): 27% and 18% | Population Normal (%) (U2OS [1]; 24 h, replicate 2): 88% and 95% | Population Pyknosed Nuclei (%) (U2OS [1]; 24 h, replicate 2): 4% and 3% | Population Tubulin-Different-Phenotype (%) (U2OS [1]; 24 h, replicate 2): 18% and 37% | Total Cell Count (U2OS [1]; 24 h, replicate 2): 183 and 245 | Growth Rate (U2OS [2]; [7]): 1 | Growth Rate (U2OS [2]; [8]): 0 | Growth Rate (U2OS [2]; [9]): 1 | Growth Rate (U2OS [2]; [10]): 1 | Growth Rate (U2OS [2]; [11]): 0 | Growth Rate (U2OS [2]; 18 h, replicate number 2, timepoint 18 hours): 1 | Growth Rate (U2OS [2]; [12]): 0 | Growth Rate (U2OS [2]; 24 h, replicate number 2, timepoint 24 hours): 1 | Population Apoptotic (%) (Fibroblast [3]; 12 h, replicate 1): 65% and 70% | Population Fragmented Nuclei (%) (Fibroblast [3]; 12 h, replicate 1): 24% and 21% | Population Healthy Nuclei (%) (Fibroblast [3]; 12 h, replicate 1): 59% and 61% | Population Hoechst High Intensity Objects (%) (Fibroblast [3]; 12 h, replicate 1): 9% and 12% | Population Mitochondria Different-Phenotype (%) (Fibroblast [3]; 12 h, replicate 1): 3% | Population Mitotic Cells (%) (Fibroblast [3]; 12 h, replicate 1): 34% and 29% | Population Normal (%) (Fibroblast [3]; 12 h, replicate 1): 90% and 87% | Population Pyknosed Nuclei (%) (Fibroblast [3]; 12 h, replicate 1): 16% | Total Cell Count (Fibroblast [3]; 12 h, replicate 1): 234 and 261 | Population Apoptotic (%) (Fibroblast [3]; 12 h, replicate 2): 42% and 50% | Population Fragmented Nuclei (%) (Fibroblast [3]; 12 h, replicate 2): 44% and 53% | Population Healthy Nuclei (%) (Fibroblast [3]; 12 h, replicate 2): 36% and 42% | Population Hoechst High Intensity Objects (%) (Fibroblast [3]; 12 h, replicate 2): 32% and 43% | Population Membrane Permeable-Phenotype (%) (Fibroblast [3]; 12 h, replicate 2): 21% and 15% | Population Mitochondria Different-Phenotype (%) (Fibroblast [3]; 12 h, replicate 2): 7% and 10% | Population Mitotic Cells (%) (Fibroblast [3]; 12 h, replicate 2): 57% and 50% | Population Normal (%) (Fibroblast [3]; 12 h, replicate 2): 67% and 56% | Population Tubulin-Different-Phenotype (%) (Fibroblast [3]; 12 h, replicate 2): 21% and 20% | Total Cell Count (Fibroblast [3]; 12 h, replicate 2): 56 and 83 | Population Apoptotic (%) (Fibroblast [3]; 24 h, replicate 1): 45% and 61% | Population Fragmented Nuclei (%) (Fibroblast [3]; 24 h, replicate 1): 25% and 27% | Population Healthy Nuclei (%) (Fibroblast [3]; 24 h, replicate 1): 59% and 56% | Population Hoechst High Intensity Objects (%) (Fibroblast [3]; 24 h, replicate 1): 12% and 11% | Population Membrane Permeable-Phenotype (%) (Fibroblast [3]; 24 h, replicate 1): 9% and 7% | Population Mitochondria Different-Phenotype (%) (Fibroblast [3]; 24 h, replicate 1): 3% and 9% | Population Mitotic Cells (%) (Fibroblast [3]; 24 h, replicate 1): 54% and 38% | Population Normal (%) (Fibroblast [3]; 24 h, replicate 1): 87% and 88% | Population Pyknosed Nuclei (%) (Fibroblast [3]; 24 h, replicate 1): 14% and 16% | Population Tubulin-Different-Phenotype (%) (Fibroblast [3]; 24 h, replicate 1): 8% and 22% | Total Cell Count (Fibroblast [3]; 24 h, replicate 1): 282 and 230 | Population Apoptotic (%) (Fibroblast [3]; 24 h, replicate 2): 62% and 50% | Population Fragmented Nuclei (%) (Fibroblast [3]; 24 h, replicate 2): 53% and 63% | Population Healthy Nuclei (%) (Fibroblast [3]; 24 h, replicate 2): 21% and 28% | Population Hoechst High Intensity Objects (%) (Fibroblast [3]; 24 h, replicate 2): 33% and 34% | Population Membrane Permeable-Phenotype (%) (Fibroblast [3]; 24 h, replicate 2): 42% and 23% | Population Mitotic Cells (%) (Fibroblast [3]; 24 h, replicate 2): 37% and 50% | Population Normal (%) (Fibroblast [3]; 24 h, replicate 2): 66% and 65% | Population Tubulin-Different-Phenotype (%) (Fibroblast [3]; 24 h, replicate 2): 42% and 30% | Total Cell Count (Fibroblast [3]; 24 h, replicate 2): 48 and 70 | Growth Rate (HEK-293T [4]; [7]): 0 | Growth Rate (HEK-293T [4]; [9]): 1 | Growth Rate (HEK-293T [4]; [13]): 0 | Growth Rate (HEK-293T [4]; [10]): 0 | Growth Rate (HEK-293T [4]; [11]): 0 | Growth Rate (HEK-293T [4]; [12]): 0 | Population Apoptotic (%) (HEK-293T [5]; 12 h, replicate 1): 9% and 22% | Population Fragmented Nuclei (%) (HEK-293T [5]; 12 h, replicate 1): 18% and 14% | Population Healthy Nuclei (%) (HEK-293T [5]; 12 h, replicate 1): 55% and 62% | Population Hoechst High Intensity Objects (%) (HEK-293T [5]; 12 h, replicate 1): 10% and 16% | Population Membrane Permeable-Phenotype (%) (HEK-293T [5]; 12 h, replicate 1): 4% and 3% | Population Mitochondria Different-Phenotype (%) (HEK-293T [5]; 12 h, replicate 1): 5% and 6% | Population Mitotic Cells (%) (HEK-293T [5]; 12 h, replicate 1): 90% and 77% | Population Normal (%) (HEK-293T [5]; 12 h, replicate 1): 89% and 83% | Population Pyknosed Nuclei (%) (HEK-293T [5]; 12 h, replicate 1): 25% and 23% | Total Cell Count (HEK-293T [5]; 12 h, replicate 1): 441 and 673 | Population Apoptotic (%) (HEK-293T [5]; 12 h, replicate 2): 6% and 12% | Population Fragmented Nuclei (%) (HEK-293T [5]; 12 h, replicate 2): 7% and 4% | Population Healthy Nuclei (%) (HEK-293T [5]; 12 h, replicate 2): 87% and 89% | Population Hoechst High Intensity Objects (%) (HEK-293T [5]; 12 h, replicate 2): 2% and 3% | Population Membrane Permeable-Phenotype (%) (HEK-293T [5]; 12 h, replicate 2): 2% | Population Mitochondria Different-Phenotype (%) (HEK-293T [5]; 12 h, replicate 2): 8% and 14% | Population Mitotic Cells (%) (HEK-293T [5]; 12 h, replicate 2): 93% and 87% | Population Normal (%) (HEK-293T [5]; 12 h, replicate 2): 97% and 96% | Population Pyknosed Nuclei (%) (HEK-293T [5]; 12 h, replicate 2): 4% and 6% | Population Tubulin-Different-Phenotype (%) (HEK-293T [5]; 12 h, replicate 2): 5% and 14% | Total Cell Count (HEK-293T [5]; 12 h, replicate 2): 1849 and 1412 | Population Apoptotic (%) (HEK-293T [5]; 24 h, replicate 1): 11% and 25% | Population Fragmented Nuclei (%) (HEK-293T [5]; 24 h, replicate 1): 16% and 12% | Population Healthy Nuclei (%) (HEK-293T [5]; 24 h, replicate 1): 72% and 75% | Population Hoechst High Intensity Objects (%) (HEK-293T [5]; 24 h, replicate 1): 6% and 11% | Population Membrane Permeable-Phenotype (%) (HEK-293T [5]; 24 h, replicate 1): 3% | Population Mitochondria Different-Phenotype (%) (HEK-293T [5]; 24 h, replicate 1): 1% and 5% | Population Mitotic Cells (%) (HEK-293T [5]; 24 h, replicate 1): 88% and 74% | Population Normal (%) (HEK-293T [5]; 24 h, replicate 1): 93% and 88% | Population Pyknosed Nuclei (%) (HEK-293T [5]; 24 h, replicate 1): 10% and 12% | Total Cell Count (HEK-293T [5]; 24 h, replicate 1): 505 and 711 | Population Apoptotic (%) (HEK-293T [5]; 24 h, replicate 2): 3% and 7% | Population Fragmented Nuclei (%) (HEK-293T [5]; 24 h, replicate 2): 24% and 13% | Population Healthy Nuclei (%) (HEK-293T [5]; 24 h, replicate 2): 73% and 83% | Population Hoechst High Intensity Objects (%) (HEK-293T [5]; 24 h, replicate 2): 2% and 4% | Population Membrane Permeable-Phenotype (%) (HEK-293T [5]; 24 h, replicate 2): 5% | Population Mitochondria Different-Phenotype (%) (HEK-293T [5]; 24 h, replicate 2): 2% and 4% | Population Mitotic Cells (%) (HEK-293T [5]; 24 h, replicate 2): 96% and 92% | Population Normal (%) (HEK-293T [5]; 24 h, replicate 2): 97% and 95% | Population Pyknosed Nuclei (%) (HEK-293T [5]; 24 h, replicate 2): 1% and 3% | Total Cell Count (HEK-293T [5]; 24 h, replicate 2): 3187 and 2081 | Growth Rate (Fibroblast [6]; [8]): 0 | Growth Rate (Fibroblast [6]; [9]): 0 | Growth Rate (Fibroblast [6]; [13]): 1 | Growth Rate (Fibroblast [6]; [10]): 1 | Growth Rate (Fibroblast [6]; [11]): 0 | Growth Rate (Fibroblast [6]; [12]): 0
